Experimental data: ChEMBL document CHEMBL1649387, “Synthesis and evaluation of quinonoid compounds against tumor cell lines” (Eur J Med Chem, 2011)

Columns and labels:
PBMC = assay: Cytotoxicity against human PBMC cells after 72 hrs by Alamar Blue assay; format: cell-based
HL-60 [1] = assay: Cytotoxicity against human HL60 cells after 72 hrs by MTT assay; format: functional, cell-based; conditions: HL-60, 72 h
MDA-MB-435 [2] = assay: Cytotoxicity against human MDA-MB-435 cells after 72 hrs by MTT assay; format: functional, cell-based; conditions: MDA-MB-435, 72 h
HCT-8 [3] = assay: Cytotoxicity against human HCT8 cells after 72 hrs by MTT assay; format: functional, cell-based; conditions: HCT-8, 72 h
SF-295 [4] = assay: Cytotoxicity against human SF295 cells after 72 hrs by MTT assay; format: functional, cell-based; conditions: SF-295, 72 h
HL-60 [5] = assay: Induction of apoptosis in human HL60 cells assessed as apoptotic nuclei at 5 uM after 24 hrs by acridine orange/ethidium bromide staining based fluorescence microscopy; format: functional
Outline: (§1)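 Cells exposed 24 h, with or without 24 h pretreatment with 1-bromoheptane. Cell suspension mixed with acridine orange/ethidium bromide (each 100 in PBS) and spread on slide. 300 cells counted per point by fluorescence microscopy to give % apoptotic cells. Mean ± S.E.M. of three experiments.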

MDA-MB-435 [6] = assay: Induction of apoptosis in human MDA-MB-435 cells assessed as apoptotic nuclei at 5 uM after 24 hrs by acridine orange/ethidium bromide staining based fluorescence microscopy; format: functional; outline: as §1
HCT-8 [7] = assay: Induction of apoptosis in human HCT8 cells assessed as apoptotic nuclei at 5 uM after 24 hrs by acridine orange/ethidium bromide staining based fluorescence microscopy; format: functional; outline: as §1
SF-295 [8] = assay: Induction of apoptosis in human SF295 cells assessed as apoptotic nuclei at 5 uM after 24 hrs by acridine orange/ethidium bromide staining based fluorescence microscopy; format: functional; outline: as §1
HL-60 [9] = assay: Induction of apoptosis in human HL60 cells assessed as apoptotic nuclei at 5 uM after 24 hrs by acridine orange/ethidium bromide staining based fluorescence microscopy in presence of 1-bromoheptane; format: functional; outline: as §1
MDA-MB-435 [10] = assay: Induction of apoptosis in human MDA-MB-435 cells assessed as apoptotic nuclei at 5 uM after 24 hrs by acridine orange/ethidium bromide staining based fluorescence microscopy in presence of 1-bromoheptane; format: functional; outline: as §1
HCT-8 [11] = assay: Induction of apoptosis in human HCT8 cells assessed as apoptotic nuclei at 5 uM after 24 hrs by acridine orange/ethidium bromide staining based fluorescence microscopy in presence of 1-bromoheptane; format: functional; outline: as §1
SF-295 [12] = assay: Induction of apoptosis in human SF295 cells assessed as apoptotic nuclei at 5 uM after 24 hrs by acridine orange/ethidium bromide staining based fluorescence microscopy in presence of 1-bromoheptane; format: functional; outline: as §1

Structure (SMILES) | IC50 (PBMC) [µM] | IC50 (HL-60 [1]) [µM] | IC50 (MDA-MB-435 [2]) [µM] | IC50 (HCT-8 [3]) [µM] | IC50 (SF-295 [4]) [µM] | Activity (HL-60 [5]) [%] | Activity (MDA-MB-435 [6]) [%] | Activity (HCT-8 [7]) [%] | Activity (SF-295 [8]) [%] | Activity (HL-60 [9]) [%] | Activity (MDA-MB-435 [10]) [%] | Activity (HCT-8 [11]) [%] | Activity (SF-295 [12]) [%]
CC1(C)OC2C(=O)c3ccccc3C(=O)C2[C@@H](N=[N+]=[N-])[C@@H]1Br (some centres undefined) | 11.3 | 5.68 | 3.97 | 12.4 | 13.8 | – | – | – | – | – | – | – | –
O=C1c2ccccc2C(=O)c2c1ccc1nc(-c3ccccc3)[nH]c21 | > 15.4 | > 15.4 | > 15.4 | > 15.4 | > 15.4 | 12.59 | 9.02 | 10.35 | 7.32 | 8.37 | 11.44 | 8.11 | 9.17
Cc1ccc(-c2nc3ccc4c(c3[nH]2)C(=O)c2ccccc2C4=O)cc1 | > 14.8 | > 14.8 | > 14.8 | > 14.8 | > 14.8 | 5.27 | 7.49 | 8.72 | 5.82 | 9.62 | 12.27 | 9.31 | 4.17
CCCC1=C(O)C(=O)C2=C(CCCC2)C1=O | > 22.7 | > 22.7 | > 22.7 | 3.99 | > 22.7 | – | – | – | – | – | – | – | –
CC1(C)OC2=C(C(=O)C(=O)c3ccccc32)[C@H](n2cc(-c3ccc(Br)cc3)nn2)[C@H]1Br | 4.01 | 1.67 | 1.99 | 2.24 | 2.33 | – | – | – | – | – | – | – | –
Cc1cccc(-c2nc3ccc4c(c3[nH]2)C(=O)c2ccccc2C4=O)c1 | > 14.8 | > 14.8 | > 14.8 | > 14.8 | > 14.8 | 7.33 | 9.81 | 12.01 | 10.05 | 6.18 | 6.17 | 7.28 | 7.38
CC(C)=CCC1=C(OC2(CC=C(C)C)C(=O)C(=O)c3ccccc3C2=O)C(=O)c2ccccc2C1=O (centres undefined) | > 10.4 | > 10.4 | > 10.4 | 9.76 | > 10.4 | 11.17 | 4.72 | 8.52 | 11.45 | 8.46 | 5.82 | 9.16 | 7.3
CCCC1=C(O)C(=O)c2ccccc2C1=O | > 23.1 | > 23.1 | > 23.1 | > 23.1 | – | – | – | – | – | – | – | – | –
CCCC1=C(OC2(CCC)C(=O)C(=O)C3=C(CCCC3)C2=O)C(=O)C2=C(CCCC2)C1=O (centres undefined) | > 11.4 | > 11.4 | > 11.4 | > 11.4 | > 11.4 | 9.13 | 8.56 | 9.27 | 11.73 | 11.04 | 12.09 | 11.7 | 13.97
COc1cc(-c2nc3ccc4c(c3[nH]2)C(=O)c2ccccc2C4=O)ccc1O | > 13.6 | > 13.6 | > 13.6 | > 13.6 | > 13.6 | – | – | – | – | – | – | – | –
O=C1c2ccccc2C(=O)c2c1ccc1nc(-c3ccc(F)cc3)[nH]c21 | > 14.6 | > 14.6 | > 14.6 | > 14.6 | > 14.6 | – | – | – | – | – | – | – | –
CC(C)CCC1=C(O)C(=O)C2=C(CCCC2)C1=O | > 20.1 | > 20.1 | > 20.1 | > 20.1 | > 20.1 | – | – | – | – | – | – | – | –
CC1=C(OC2(C)C(=O)c3ccccc3C2=O)C(=O)c2ccccc2C1=O | > 14.4 | > 14.4 | > 14.4 | > 14.4 | > 14.4 | – | – | – | – | – | – | – | –
